The source of these data is ChEMBL document CHEMBL3797147, “Nitric oxide production inhibition and mechanism of phenanthrene analogs in lipopolysaccharide-stimulated RAW264.7 macrophages” (Bioorg Med Chem Lett, 2016).

In series [1] the test system is RAW264.7. The experiment in a line: Anti-inflammatory activity in mouse RAW264.7 cells assessed as LPS-induced nitric oxide production level at 50 uM pre-incubated for 2 hrs before LPS stimulation for 24 hrs by Griess assay relative to untreated control. The format is functional. An outline of the steps: (§1)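 Cells pretreated with compound at various concentrations for 2 h, then LPS 0.5 µg/mL added for 24 h; nitrite in medium read with Griess reagent; means ± SD of triplicates.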

Series [2] can be described thus: Cytotoxicity against mouse RAW264.7 cells assessed as cell viability at 50 uM incubated for 24 hrs by Alamar-Blue assay. Format: cell-based. The following applies: read-out: Activity.
The test system of series [3] is RAW264.7. The series is described as follows: Inhibition of LPS-induced IL-1beta mRNA expression in mouse RAW264.7 cells at 10 uM pre-incubated for 2 hrs before LPS stimulation for 24 hrs by qRT-PCR method. The format is functional, cell-based. An outline of the steps:
(§2)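 Cells in 6-well plates pretreated (1, 10, 50 µM; BAY 11-7082 10 µM reference) 2 h before LPS 0.5 µg/mL for 24 h; IL-1b and IL-6 mRNA by qRT-PCR against GAPDH; mean ± SD of three experiments in triplicate.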

In series [4] the test system is RAW264.7. The experiment in a line: Anti-inflammatory activity in mouse RAW264.7 cells assessed as LPS-induced nitric oxide production level at 10 uM pre-incubated for 2 hrs before LPS stimulation for 24 hrs by Griess assay relative to untreated control. The format is functional. An outline of the steps:
as §1

Series [5] concerns RAW264.7. The experiment in a line: Inhibition of LPS-induced iNOS mRNA expression in mouse RAW264.7 cells at 10 uM pre-incubated for 2 hrs before LPS stimulation for 24 hrs by qRT-PCR method. The format is functional, cell-based. The method in brief: (§3)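 Cells pretreated with compound or 10 µM BAY 11-7082 for 2 h, then LPS 0.5 µg/mL for 24 h; total RNA extracted, iNOS mRNA by qRT-PCR normalised to GAPDH.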

For series [6], the system named is RAW264.7. The series is described as follows: Inhibition of LPS-induced IL-6 mRNA expression in mouse RAW264.7 cells at 10 uM pre-incubated for 2 hrs before LPS stimulation for 24 hrs by qRT-PCR method. Format: functional, cell-based. The method in brief:
as §2
(Real-time PCR tracks product formation cycle by cycle.)

Series [7] concerns RAW264.7. The experiment in a line: Anti-inflammatory activity in mouse RAW264.7 cells assessed as reduction in LPS-induced nitric oxide production level pre-incubated for 2 hrs before LPS stimulation for 24 hrs by Griess assay relative to untreated control. Format: functional, cell-based. An outline of the steps:
as §1

In series [8] the test system is RAW264.7. The series is described as follows: Inhibition of LPS-induced iNOS mRNA expression in mouse RAW264.7 cells pre-incubated for 2 hrs before LPS stimulation for 24 hrs by qRT-PCR method. Format: functional, cell-based. An outline of the steps:
as §3

Series [9] relates to RAW264.7. The experiment in a line: Inhibition of LPS-induced iNOS protein expression in mouse RAW264.7 cells pre-incubated for 2 hrs before LPS stimulation for 24 hrs by Western blotting method. The format is functional, cell-based. The method in brief: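 Cells in 6-well plates pretreated (1, 10, 50 µM; BAY 11-7082 10 µM) for 2 h, LPS 0.5 µg/mL 24 h; lysates immunoblotted with anti-iNOS, GAPDH loading control.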
In general terms: A western blot detects proteins with antibodies after separation by electrophoresis.

For series [10], the system named is RAW264.7. The experiment in a line: Inhibition of LPS-induced IL-1beta mRNA expression in mouse RAW264.7 cells pre-incubated for 2 hrs before LPS stimulation for 24 hrs by qRT-PCR method. The format is functional, cell-based. The method in brief:
as §2

Series [11] concerns RAW264.7. The experiment in a line: Inhibition of LPS-induced IL-6 mRNA expression in mouse RAW264.7 cells pre-incubated for 2 hrs before LPS stimulation for 24 hrs by qRT-PCR method. Format: functional, cell-based. An outline of the steps: as §2
The test system of series [12] is RAW264.7. The series is described as follows: Inhibition of LPS-induced IL-6 protein expression in mouse RAW264.7 cells at 1 to 50 uM pre-incubated for 2 hrs before LPS stimulation for 24 hrs by ELISA. In general terms: In an ELISA, binding on a coated surface is turned into a signal by an enzyme label.
Series [13] concerns the target T1, NF-kappa-B inhibitor alpha (Mus musculus) (UniProt Q9Z1E3).
T1 sequence (whole entry): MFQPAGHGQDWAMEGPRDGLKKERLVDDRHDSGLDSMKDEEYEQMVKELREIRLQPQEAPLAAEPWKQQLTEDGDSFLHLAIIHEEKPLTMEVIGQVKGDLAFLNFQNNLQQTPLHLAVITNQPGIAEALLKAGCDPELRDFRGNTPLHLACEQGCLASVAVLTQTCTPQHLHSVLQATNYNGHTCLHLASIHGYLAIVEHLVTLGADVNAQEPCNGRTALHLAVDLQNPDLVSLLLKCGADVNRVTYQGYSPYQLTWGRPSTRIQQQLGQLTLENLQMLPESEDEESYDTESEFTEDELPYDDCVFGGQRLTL
The series is described as follows: Inhibition of LPS-induced IkappaB-alpha degradation in mouse RAW264.7 cells at 1 to 50 uM pre-incubated before LPS stimulation for 5 mins by Western blotting method.

Series [14] addresses T1, NF-kappa-B inhibitor alpha (Mus musculus). The experiment in a line: Inhibition of LPS-induced IkappaB-alpha phosphorylation in mouse RAW264.7 cells at 1 to 50 uM pre-incubated before LPS stimulation for 5 mins by Western blotting method.
The target of series [15] is RAC-alpha serine/threonine-protein kinase (Mus musculus) (UniProt P31750). The series is described as follows: Inhibition of LPS-induced AKT phosphorylation in mouse RAW264.7 cells at 1 to 50 uM pre-incubated for 30 mins before LPS stimulation for 30 mins by Western blotting method.
Sequence of RAC-alpha serine/threonine-protein kinase (Mus musculus) (P31750 whole entry): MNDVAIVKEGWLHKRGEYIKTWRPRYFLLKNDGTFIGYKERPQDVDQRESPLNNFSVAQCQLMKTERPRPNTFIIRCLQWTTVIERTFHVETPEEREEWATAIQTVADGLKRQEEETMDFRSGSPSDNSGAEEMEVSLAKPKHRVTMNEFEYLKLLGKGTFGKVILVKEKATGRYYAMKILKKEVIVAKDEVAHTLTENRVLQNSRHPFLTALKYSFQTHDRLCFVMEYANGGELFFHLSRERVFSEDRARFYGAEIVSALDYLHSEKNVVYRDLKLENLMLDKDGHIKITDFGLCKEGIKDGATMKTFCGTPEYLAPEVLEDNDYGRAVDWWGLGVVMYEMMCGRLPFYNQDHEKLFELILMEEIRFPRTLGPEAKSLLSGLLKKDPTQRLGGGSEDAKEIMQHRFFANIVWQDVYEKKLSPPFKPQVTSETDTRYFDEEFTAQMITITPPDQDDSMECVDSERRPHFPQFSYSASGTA
The target of series [16] is MAP kinase p38 (Mus musculus) (UniProt P47811+O08911+Q9WUI1+Q9Z1B7). The series is described as follows: Inhibition of LPS-induced p38 MAPK phosphorylation in mouse RAW264.7 cells at 1 to 50 uM pre-incubated for 2 hrs before LPS stimulation for 30 min by Western blotting method.
For series [17], the target named is Mitogen-activated protein kinase 1 and 3 (ERK2 and ERK1) (Mus musculus) (UniProt P63085+Q63844). The experiment in a line: Inhibition of LPS-induced ERK1/2 MAPK phosphorylation in mouse RAW264.7 cells at 1 to 50 uM pre-incubated for 2 hrs before LPS stimulation for 30 mins by Western blotting method.
Sequence of Mitogen-activated protein kinase 1 and 3 (ERK2 and ERK1) (Mus musculus) (P63085 whole entry, looked up): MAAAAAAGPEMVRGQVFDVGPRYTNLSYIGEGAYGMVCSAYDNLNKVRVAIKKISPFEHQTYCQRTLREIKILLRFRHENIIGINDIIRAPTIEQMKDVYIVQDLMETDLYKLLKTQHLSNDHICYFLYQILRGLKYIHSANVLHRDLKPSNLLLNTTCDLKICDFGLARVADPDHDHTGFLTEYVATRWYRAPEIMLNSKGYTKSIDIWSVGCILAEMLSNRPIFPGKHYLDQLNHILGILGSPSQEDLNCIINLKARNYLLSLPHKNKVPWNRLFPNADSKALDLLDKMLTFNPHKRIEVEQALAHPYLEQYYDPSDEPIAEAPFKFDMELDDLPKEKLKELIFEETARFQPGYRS
Sequence of Mitogen-activated protein kinase 1 and 3 (ERK2 and ERK1) (Mus musculus) (Q63844 whole entry, looked up): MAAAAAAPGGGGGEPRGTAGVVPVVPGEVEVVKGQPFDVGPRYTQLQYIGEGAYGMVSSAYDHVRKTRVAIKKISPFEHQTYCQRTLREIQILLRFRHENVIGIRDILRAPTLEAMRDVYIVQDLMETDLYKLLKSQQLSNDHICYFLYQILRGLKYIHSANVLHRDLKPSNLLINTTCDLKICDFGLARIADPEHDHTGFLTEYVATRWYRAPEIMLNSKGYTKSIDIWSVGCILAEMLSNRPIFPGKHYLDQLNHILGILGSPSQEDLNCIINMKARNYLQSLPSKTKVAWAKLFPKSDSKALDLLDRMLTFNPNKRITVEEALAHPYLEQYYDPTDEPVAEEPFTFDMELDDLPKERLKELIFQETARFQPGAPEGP
The target in series [18] is JNK1/JNK2 (Mus musculus) (UniProt Q91Y86+Q9WTU6). The experiment in a line: Inhibition of LPS-induced JNK1/2 MAPK phosphorylation in mouse RAW264.7 cells at 1 to 50 uM pre-incubated for 2 hrs before LPS stimulation for 30 mins by Western blotting method.
Sequence of JNK1/JNK2 (Mus musculus) (Q91Y86 whole entry, looked up): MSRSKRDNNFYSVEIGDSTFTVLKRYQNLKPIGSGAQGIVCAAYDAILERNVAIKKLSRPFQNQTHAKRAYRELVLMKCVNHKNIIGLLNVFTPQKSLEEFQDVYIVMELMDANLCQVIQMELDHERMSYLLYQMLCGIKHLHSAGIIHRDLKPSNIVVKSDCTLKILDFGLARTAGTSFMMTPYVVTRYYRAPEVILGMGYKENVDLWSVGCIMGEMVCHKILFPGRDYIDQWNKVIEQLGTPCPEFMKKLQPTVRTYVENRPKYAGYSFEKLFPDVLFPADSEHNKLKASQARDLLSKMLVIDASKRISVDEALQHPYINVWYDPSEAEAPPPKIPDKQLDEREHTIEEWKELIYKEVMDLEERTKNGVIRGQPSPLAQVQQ
Sequence of JNK1/JNK2 (Mus musculus) (Q9WTU6 whole entry, looked up): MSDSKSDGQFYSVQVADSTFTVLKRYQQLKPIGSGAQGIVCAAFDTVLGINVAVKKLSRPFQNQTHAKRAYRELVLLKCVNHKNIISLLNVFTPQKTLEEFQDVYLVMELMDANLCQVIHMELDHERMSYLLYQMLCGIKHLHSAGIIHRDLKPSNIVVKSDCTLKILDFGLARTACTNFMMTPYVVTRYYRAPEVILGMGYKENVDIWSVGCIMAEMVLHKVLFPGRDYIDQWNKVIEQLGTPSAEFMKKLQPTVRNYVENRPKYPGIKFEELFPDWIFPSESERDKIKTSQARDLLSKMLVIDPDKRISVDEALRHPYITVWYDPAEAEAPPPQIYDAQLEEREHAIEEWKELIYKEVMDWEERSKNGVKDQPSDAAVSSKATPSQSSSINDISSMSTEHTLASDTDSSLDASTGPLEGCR

Molecules are shown by their SMILES. Activity calls are given as the source filed them. No cut-off for these calls is given here.

Consider `COc1cc2c(C(=O)O)cc3cc4c(cc3c2cc1OC)OCO4`, for which the Activity in series [1] came to 53.1%. In [2], the viability at 24 h, 50 µM turned out to be 107%.

Turning to `COc1ccc(/C(=C\c2ccc3c(c2)OCO3)C(=O)O)cc1OC`, the Activity in series [1] was determined as 86%. Further, in [2], the viability at 24 h, 50 µM turned out to be 123%.

For `COC(=O)c1cc2cc(OC)c(OC)cc2c2cc(OC)c(OC)cc12`, the Activity in series [1] is 45.3%. Further, in series [2], the viability at 24 h, 50 µM worked out at 101%.

Turning to `CCN(CC)C(=O)/C(=C/c1ccc(OC)c(OC)c1)c1ccc(OC)c(OC)c1`, the Activity in series [1] is listed as 92.7%. Also, the viability at 24 h, 50 µM in [2] is 111%.

With `COc1ccc(/C(=C/c2ccc3c(c2)OCO3)C(=O)O)cc1OC`, the Activity in series [1] came out at 106.9%. Besides, the viability at 24 h, 50 µM in [2] was determined as 103%.

`Cc1ccc(S(=O)(=O)/C=C/C#N)cc1`: the inhibition result in series [3], in series [5] and in series [6] was “Active” in each case. Also, the Activity in [4] came to 1.2%.

As for `COC(=O)/C(=C/c1ccc(OC)c(OC)c1)c1ccc(OC)cc1`, in [1], the Activity stood at 45.5%. Besides, the viability at 24 h, 50 µM in series [2] came to 66.7%. Also, the IC50 (in general, the concentration at which inhibition is half-maximal) in series [7] stood at 37.3 µM.

Turning to `COC(=O)/C(=C/c1ccc(OC)c(OC)c1)c1ccc(OC)c(OC)c1`, the Activity in series [1] was found to be 3.9%. Besides, the viability at 24 h, 50 µM in series [2] was 114%. Moreover, the IC50 in [7] is 5.05 µM. Further, the inhibition result in series [8], in series [9], in [10] and in [11] was “Dose-dependent effect” each time. In addition, the inhibition entry in [12], in [13], in series [14], in series [15] and in [16] was “Active” in each case. Also, the inhibition entry in series [17] and in series [18] was “inactive” each time.

As for `COC(=O)/C(=C/c1cccc(OC)c1)c1ccc(OC)c(OC)c1`, the Activity in series [1] came out at 84.6%. Moreover, the viability at 24 h, 50 µM in series [2] was 76.5%.

As to `COc1cc2cc(C(=O)O)c3cc(OC)c(OC)cc3c2cc1OC`, the Activity in series [1] is on record as 78.2%. The viability at 24 h, 50 µM in series [2] stood at 101%.

Take `COC(=O)/C(=C\c1ccc(OC)c(OC)c1)c1ccc(OC)c(OC)c1`: in [1], the Activity came to 98.7%. Moreover, the viability at 24 h, 50 µM in series [2] was 91.1%.

For `COc1ccc(/C=C(/C(=O)O)c2ccc(OC)c(OC)c2)cc1OC`, the Activity in series [1] is 64.3%. In addition, the viability at 24 h, 50 µM in [2] came out at 121%.

In the case of `COC(=O)/C(=C/c1ccc2c(c1)OCO2)c1ccc(OC)c(OC)c1`, the Activity in series [1] is on record as 109.2%. Further, in [2], the viability at 24 h, 50 µM worked out at 88%.

As to `CCN(CC)C(=O)c1cc2cc(OC)c(OC)cc2c2cc(OC)c(OC)cc12`, in [1], the Activity is listed as 39.8%. Moreover, the viability at 24 h, 50 µM in series [2] came out at 94.7%. Besides, the IC50 in series [7] amounted to 20.3 µM.

On to `COC(=O)c1cc2cc3c(cc2c2cc(OC)c(OC)cc12)OCO3`, for which, in [1], the Activity stood at 75%. Also, the viability at 24 h, 50 µM in series [2] was found to be 101%.

For the molecule `COc1ccc(/C=C(\C#N)c2ccc(OC)c(OC)c2)cc1OC`, in series [1], the Activity is given as 46.7%. In addition, the viability at 24 h, 50 µM in series [2] stood at 96.7%.

Take `COc1ccc(/C=C(\C(=O)O)c2ccc(OC)c(OC)c2)cc1OC`: the Activity in series [1] was found to be 120.7%. Besides, the viability at 24 h, 50 µM in [2] amounted to 106%.

For the molecule `COC(=O)c1cc2cc(OC)c(OC)cc2c2cc(OC)ccc12`, the Activity in [1] was 83%. Also, the viability at 24 h, 50 µM in series [2] amounted to 99.7%.

With `COC(=O)/C(=C\c1ccc2c(c1)OCO2)c1ccc(OC)c(OC)c1`, in [1], the Activity worked out at 79%. Also, the viability at 24 h, 50 µM in series [2] turned out to be 56.1%.

For the molecule `COc1cc2cc(C#N)c3cc(OC)c(OC)cc3c2cc1OC`, in series [1], the Activity is on record as 108.8%. The viability at 24 h, 50 µM in series [2] came to 102%.

For `COC(=O)c1cc2cc(OC)ccc2c2cc(OC)c(OC)cc12`, the Activity in series [1] is on record as 48.8%. Also, the viability at 24 h, 50 µM in series [2] was 99.3%.
